The text below walks through data of ChEMBL document CHEMBL4373668, “Bivalent AMPA receptor positive allosteric modulators of the bis(pyrimidine) series” (Medchemcomm, 2019).

The target in test [1] is T1, Glutamate receptor ionotropic, AMPA (Rattus norvegicus) (UniProt P19491+P19492+P19493+P19490). Description: Positive allosteric modulation of rat Purkinje neuron AMPA receptor assessed as change in kainate-induced current at 10^-6 M measured for 2 mins by patch clamp assay (rvb = 100%). The method in brief: (§1)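 Purkinje neurons were freshly isolated from the cerebellum of 12–16-day-old rat pups by protease/collagenase digestion at 34°C under O₂. Whole-cell patch clamp was used, with compounds given by fast perfusion in extracellular saline at pH 7.32. Kainic acid (20 µM) was applied three times per concentration, 2 min apart, with a 3-min washout between concentrations. Current amplitude was normalized to the KA control (100%), using 4–7 neurons per concentration.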

Test [2] addresses T1, Glutamate receptor ionotropic, AMPA (Rattus norvegicus). Description: Positive allosteric modulation of rat Purkinje neuron AMPA receptor assessed as change in kainate-induced current at 10^-7 M measured for 2 mins by patch clamp assay (rvb = 100%). The method in brief:
as §1
For orientation: The patch-clamp technique gives a direct electrical read-out from membranes.

For test [3] the target is unchanged. In words: Positive allosteric modulation of rat Purkinje neuron AMPA receptor assessed as change in kainate-induced current at 10^-8 M measured for 2 mins by patch clamp assay (rvb = 100%). In outline: as §1
Test [4] has the same target. In words: Positive allosteric modulation of rat Purkinje neuron AMPA receptor assessed as change in kainate-induced current at 10^-11 M measured for 2 mins by patch clamp assay (rvb = 100%). The method in brief: as §1
Test [5] has the same target. Description: Positive allosteric modulation of rat Purkinje neuron AMPA receptor assessed as change in kainate-induced current at 10^-9 M measured for 2 mins by patch clamp assay (rvb = 100%). The method in brief:
as §1

For test [6] the target is unchanged. Description: Positive allosteric modulation of rat Purkinje neuron AMPA receptor assessed as change in kainate-induced current at 10^-10 M measured for 2 mins by patch clamp assay (rvb = 100%). The method in brief: as §1
Test [7] shares this target. In words: Positive allosteric modulation of rat Purkinje neuron AMPA receptor assessed as change in kainate-induced current at 3 x 10^-5 M measured for 2 mins by patch clamp assay (rvb = 100%).
For test [8] the target is unchanged. In words: Positive allosteric modulation of rat Purkinje neuron AMPA receptor assessed as change in kainate-induced current at 10^-5 M measured for 2 mins by patch clamp assay (rvb = 100%).
For test [9] the target is unchanged. Description: Positive allosteric modulation of rat Purkinje neuron AMPA receptor assessed as change in kainate-induced current at 10^-12 M measured for 2 mins by patch clamp assay (rvb = 100%). In outline: as §1

Consider `CC(C)(C)c1nc2c(c(Oc3ccc(Oc4nc(C(C)(C)C)nc5c4CCCC5)cc3)n1)CCCC2`, for which the Activity was found to be 145% in test [1]; 133% in test [2]; 125% in test [3]; 100% in test [4]; 120% in test [5]; 108% in test [6].

For `c1cc(Oc2nc(C3CC3)nc3c2CCCC3)ccc1Oc1nc(C2CC2)nc2c1CCCC2`, the Activity in test [1] came out at 96%; in test [2] it was 97%; in [3] it was 96%; in test [4] it was 100%; in test [5], 95%; in test [6], 100%.

For `NS(=O)(=O)c1cc2c(cc1Cl)NC(C1CC3C=CC1C3)NS2(=O)=O` (stereo not given), the Activity came out at 145% in test [1], 100% in test [2], 560% in [7] and 235% in test [8].

Consider `CC(C)c1nc2c(c(Oc3ccc(Oc4nc(C(C)C)nc5c4CCCC5)cc3)n1)CCCC2`, for which the Activity in test [2] turned out to be 98%; in [3], 92%; in test [4], 84%; in test [5], 82%; in [9] it was 100%; in test [6] it was 72%.

`CCc1nc2c(c(Oc3ccc(Oc4nc(CC)nc5c4CCCC5)cc3)n1)CCCC2`: the Activity in test [2] amounted to 100%; in test [3], 128%; in test [4], 117%; in [5], 155%; in test [9], 100%; in test [6], 126%.

For the compound `Cc1nc2c(c(Oc3ccc(Oc4nc(C)nc5c4CCCC5)cc3)n1)CCCC2`, the Activity in [1] was 78%; in test [2] it was 85%; in [3], 123%; in test [4], 132%; in test [5] it was 170%; in test [9] it was 108%. The Activity in test [6] was found to be 143%.
